Results gathered from unrelated publications.
Compare with care: the assays were run in different laboratories.
Target: Serine/threonine-protein kinase MARK1 (MARK1, Homo sapiens, UniProt Q9P0L2)

Compound	effect on	technique	concentration	remaining binding [%]
COc1cc(-c2cn(C3CCc4c(F)cccc4N(CC(F)(F)F)C3=O)nn2)ccc1-n1cnc(C)c1 (stereo not shown)	cell-free assay	competition with immobilised ligand	1 µM	100
O=C(Nc1c[nH]nc1C(=O)NC1CCNCC1)c1cc(F)cc(F)c1	binding	competition with immobilised ligand	1 µM	100
Cc1cc(NC(=O)c2cccc(S(F)(F)(F)(F)F)c2)cc(-n2ccn3nc(-c4cccnc4)cc23)c1	cell-free assay	competition with immobilised ligand	1 µM	100
Nc1ncc2c(n1)-c1c([nH]c3ccc(C#CC4CC4)cc13)CCCC2	binding	competition with immobilised ligand	1 µM	98
c1cnn2ncc(-c3ccnc(N4CCC45COC5)n3)c2c1	binding	–	1 µM	91
O=C(c1ccc(Nc2ncc(Cl)c(-c3cc4ccccc4s3)n2)cc1)N1CCC(N2CCCC2)CC1	binding	competition with immobilised ligand	1 µM	27
Cc1cnn2ncc(-c3ccnc(N(C)C)n3)c2c1	binding	–	1 µM	98
c1cncc(-c2cccc(Nc3nccc(NC4CCCCC4)n3)c2)c1	binding	competition with immobilised ligand	10 µM	90
C[C@H]1CCN(c2nccc(-c3cnn4ncccc34)n2)C1	binding	–	1 µM	92
O=C(c1ccc(Nc2ncc(Cl)c(-c3ccc(Cl)s3)n2)cc1)N1CCC(N2CCCC2)CC1	binding	competition with immobilised ligand	1 µM	24
Cc1nc(Cc2cccc(C(F)(F)F)c2)sc1-c1ccc(C(N)=O)nc1	cell-free assay	competition with immobilised ligand	1 µM	90
CN(c1nccc(-c2cnn3ncccc23)n1)C1CC1	binding	–	1 µM	83
O=C(NCCCN1CCOCC1)c1ccc(Nc2nccc(-c3cc4ccccc4s3)n2)cc1	binding	competition with immobilised ligand	1 µM	66
COCCOc1nc(-c2ccc(Cl)nc2)nc2c1CN(C(=O)c1ncn3ccccc13)CC2	cell-free assay	competition with immobilised ligand	0.1 µM	100
CC1CCCN1c1nccc(-c2cnn3ncccc23)n1 (stereo not shown)	binding	–	1 µM	100
CNC(=O)[C@@H]1CC[C@@H](n2c(-c3ccc4cnccc4c3)nc3ccc(C(=O)NCc4cccc(C(N)=O)c4)cc32)C1	binding	competition with immobilised ligand	1 µM	94
O=c1nc(-c2ccccn2)sc2ccccc12	binding	competition with immobilised ligand	1 µM	100
C[C@@H](c1ccc(-n2cnc3c(N)ncnc32)cc1)N1CCc2nn(C)c(Cc3ccccc3)c2C1=O	binding	competition with immobilised ligand	0.1 µM	88
CNC(=O)Nc1ccc2c(c1)CC[C@@]21OC(=O)N(CC(=O)N(Cc2ccc(F)cc2)[C@@H](C)C(F)(F)F)C1=O	cell-free assay	competition with immobilised ligand	1 µM	89
COc1cnc(Nc2cccc(S(N)(=O)=O)c2)nc1N1CCN(c2ccccc2)C(=O)C1	binding	competition with immobilised ligand	1 µM	95
CN(C)C(=O)Cn1cc(-c2nc([C@@](C)(c3ccc(-c4cnc(N)nc4)cc3)C3CC3)no2)cn1	cell-free assay	competition with immobilised ligand	1 µM	92
N[C@@H]1CCN(c2nccc(-c3cnn4ncccc34)n2)C1	binding	–	1 µM	100
